Sampled rows, rich in hits. Any-hit rate of the full collection: about 3.1%.
KCNK9 inh = inhibitors of human KCNK9 two-pore domain potassium channel | B-score at 10 µM | 310,000 tested, 1.2% active | HEK293 KCNK9, FluxOR thallium flux fluorescence; active compounds read low;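 active = ratio B-score over 3 SD below the library mean, with starting fluorescence within 5 SD of its mean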;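 note: negative B-score means less thallium flux so channel inhibition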
Target sequence (Q9NPC2 whole entry, looked up, the tested form may be a part): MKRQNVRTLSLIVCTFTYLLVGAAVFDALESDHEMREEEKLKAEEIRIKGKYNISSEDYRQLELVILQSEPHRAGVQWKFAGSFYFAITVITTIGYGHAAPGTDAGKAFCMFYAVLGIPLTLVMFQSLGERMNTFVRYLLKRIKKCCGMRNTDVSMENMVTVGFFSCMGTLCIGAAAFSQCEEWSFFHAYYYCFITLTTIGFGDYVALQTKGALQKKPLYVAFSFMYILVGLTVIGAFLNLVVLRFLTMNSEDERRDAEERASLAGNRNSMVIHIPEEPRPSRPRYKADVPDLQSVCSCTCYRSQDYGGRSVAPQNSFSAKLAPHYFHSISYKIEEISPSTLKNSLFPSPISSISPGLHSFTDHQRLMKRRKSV
hERG protect = hERG (human) protection from proarrhythmic block | 310,000 tested, 0.51% active | CHO-hERG, FluxOR thallium flux, dofetilide IC70 present | activation (rescue from dofetilide block), less the hit threshold, % at 10 µM | Q12809 | AID 1511;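 active = activation above the mean of controls blocked by dofetilide plus 5 SD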;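 note: thallium influx through hERG after potassium depolarization seen as dye fluorescence rise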
KCNQ1 act = human KCNQ1 channel potentiation or activation. P51787. CHO-K1 KCNQ1, thallium flux FluxOR fluorescence; active compounds read high. 310,000 tested, 0.35% active. B-score at 10 µM. AID 2648;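 active = fluorescence ratio B-score, a plate-corrected score, at least three library SD, with initial intensity B-score within 5 SD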
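Assay system: CHO-K1 cells stably expressing KCNQ1. Medium: assay buffer for compound exposure, DMSO matched across wells. Timing: 37 °C overnight plating, 90-min dark dye load, 20-min compound pretreatment. Signal: kinetic FluxOR fluorescence, 10 s baseline plus 110 s post-stimulus.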
KCNK3 block = human KCNK3 channel inhibition, primary screen; O14649; CHO-KCNK3 thallium flux, FluxOR fluorescence; active compounds read low; B-score at 10 µM; 340,000 tested, 0.84% active;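 active = B-score under library mean minus 4 SD, starting fluorescence ratio at most library mean plus 5 SD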;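 note: more negative B-score means stronger inhibition of thallium flux through KCNK3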
KCNQ1 block = inhibitors of human KCNQ1 potassium channel | P51787 | CHO-K1 KCNQ1, FluxOR thallium flux fluorescence; active compounds read high | B-score at 10 µM | 310,000 tested, 1.3% active | AID 2642;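 active = compounds whose thallium flux B-score, printed positive for inhibition, exceeds three library SD while starting fluorescence stays within three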;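 note: channel opened by potassium depolarization with thallium stimulus after 20 min compound exposure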
KCNQ1 inh valid = human KCNQ1 channel inhibition, validation assay | inhibition, % at 10 µM | shares compounds with KCNQ1 block | 1,600 tested, 93% active | KCNQ1 cell line, FluxOR thallium flux fluorescence | AID 588353;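 active = primary screen active, with duplicate mean exceeding buffer control mean plus 3 SD of buffer wells, cut at about 28% in these data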;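 note: 0% = buffer control ratio and 100% = XE991 inhibitor control ratio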
CHO KCNQ1 ctr = KCNQ1 inhibitor counter-screen hit in parental CHO cells; 1,600 tested, 21% active; parental CHO-K1, FluxOR thallium flux fluorescence ratio; active compounds read low; zero means no signal rise above baseline; fluorescence ratio (Tl flux) at 10 µM; AID 588366; shares compounds with KCNQ1 block;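 active = mean of duplicate thallium-flux fluorescence ratios in parental host cells more than 5 SD below the buffer control mean, cut at about 0.38 in these data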;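 note: ratio is peak minus minimum fluorescence divided by baseline fluorescence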
KCNQ1 ephys val = human KCNQ1 inhibition validated by electrophysiology; shares compounds with KCNQ1 block; KCNQ1-CHO cells, automated patch clamp current; calls only at 10 µM; 490 tested, 20% active;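 active = KCNQ1 current drop exceeding 3 SD of negative control wells, seen in both duplicate runs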;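 note: steady state current during a 2 s step from -80 to +40 mV; negative values mean current inhibition and positive values mean potentiation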
KCNQ2 inh = KCNQ1 inhibitor that also blocks rat KCNQ2 channel; shares compounds with KCNQ1 block; KCNQ2 cells, FluxOR thallium flux fluorescence; 1,600 tested, 71% active; AID 651746; inhibition, % at 10 µM;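 active = mean percent inhibition of the KCNQ2 thallium signal more than 5 SD above the buffer-only control wells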;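 note: KCNQ2 expressed in CHO cells; 0% = buffer control wells and 100% = XE-991 inhibitor control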
KCNQ1-KCNE1 inh = selectivity of KCNQ1 inhibitors: inhibition of human KCNQ1/KCNE1 channel | shares compounds with KCNQ1 block | KCNQ1/KCNE1 cells, FluxOR thallium flux fluorescence | 1,600 tested, 77% active | inhibition, % at 10 µM;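 active = mean percent inhibition of duplicate wells above the buffer-only control mean plus 3 SD of those controls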;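 note: 0% = buffer only wells and 100% = XE-991 inhibitor control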
* hit, by the source's call.

How did CC(NC(=S)Nc1ccc(OC(F)F)c(Cl)c1)C(C)(C)C (configuration not stated) do in these assays?
KCNK9 inh: inactive; hERG protect: -16; KCNQ1 act: inactive; KCNK3 block: inactive; KCNQ1 block: 8*; KCNQ1 inh valid: 60*; CHO KCNQ1 ctr: 0.49; KCNQ2 inh: inactive; KCNQ1-KCNE1 inh: 36%*

How did CN1C[C@@H]2[C@@H]3C(=O)N(C)C(=O)[C@@H]3[C@](Cc3ccccc3)(C1=O)N2C(=O)c1ccc(F)cc1 do in these assays?
KCNK3 block: inactive

Results for CC(C)c1noc2ncc(C(=O)c3cc(Cl)cc(Cl)c3O)cc12 ?
KCNK9 inh: inactive; hERG protect: -9; KCNQ1 act: inactive; KCNK3 block: inactive; KCNQ1 block: 6*; KCNQ1 inh valid: 52*; CHO KCNQ1 ctr: 0.55; KCNQ2 inh: inactive; KCNQ1-KCNE1 inh: inactive

What do the screens show for `CC(C)OC(=O)CSc1nc2c(c(C3CC=CCC3)c1C#N)CCC2` (configuration not stated)?
KCNK9 inh: inactive; hERG protect: -8; KCNQ1 act: inactive; KCNK3 block: inactive; KCNQ1 block: 10*; KCNQ1 inh valid: 96*; CHO KCNQ1 ctr: 0.38*; KCNQ2 inh: 132%*; KCNQ1-KCNE1 inh: 106%*

How did O=C(O)C1CC=CCC1C(=O)Nc1ccc2c(c1)CCC2 (configuration not stated) do in these assays?
KCNK9 inh: inactive; hERG protect: -7; KCNQ1 act: inactive; KCNK3 block: inactive; KCNQ1 block: 6*; KCNQ1 inh valid: 0; CHO KCNQ1 ctr: 0.51; KCNQ2 inh: inactive; KCNQ1-KCNE1 inh: inactive

How did Cc1ccc2nc(/N=C(\N)NC(=O)NC3CCCCC3)nc(C)c2c1 do in these assays?
KCNK9 inh: inactive; hERG protect: -22; KCNQ1 act: inactive; KCNK3 block: inactive; KCNQ1 block: 7*; KCNQ1 inh valid: 56*; CHO KCNQ1 ctr: 0.52; KCNQ2 inh: inactive; KCNQ1-KCNE1 inh: inactive

Results for CCc1noc(C)c1C(=O)N1CCOCC1 ?
KCNK9 inh: inactive; hERG protect: -11; KCNQ1 act: inactive; KCNK3 block: inactive; KCNQ1 block: inactive

Results for Cc1ccccc1NC(=O)C1CCN(S(=O)(=O)c2cccc3nonc23)CC1 ?
KCNK9 inh: inactive; hERG protect: -11; KCNQ1 act: inactive; KCNK3 block: inactive; KCNQ1 block: inactive

How did CCN(CC)C(=O)C(=O)c1cccn1-c1ccccc1C#N do in these assays?
KCNK9 inh: inactive; hERG protect: -10; KCNQ1 act: inactive; KCNK3 block: inactive; KCNQ1 block: inactive

What do the screens show for `Fc1ccc(CNC(=S)Nc2ccccc2Cl)cc1`?
KCNK9 inh: inactive; hERG protect: -5; KCNQ1 act: inactive; KCNK3 block: inactive; KCNQ1 block: inactive

What do the screens show for `O=C(Nc1ccc(Oc2ccc(NC(=O)c3ccco3)c(NC(=O)c3ccco3)c2)cc1)c1ccco1`?
KCNK9 inh: inactive; hERG protect: -5; KCNQ1 act: inactive; KCNK3 block: inactive; KCNQ1 block: inactive

What do the screens show for `CCOC(=O)/C(C#N)=C\C=C1C=CN(C)C=C1`?
KCNK9 inh: inactive; hERG protect: -15; KCNQ1 act: inactive; KCNK3 block: inactive; KCNQ1 block: 8*

How did CCOC(=O)c1sc(NC(=O)CSc2ncn(-c3ccccc3)n2)nc1C do in these assays?
KCNK9 inh: inactive; hERG protect: -8; KCNQ1 act: inactive; KCNK3 block: inactive; KCNQ1 block: 16*; KCNQ1 inh valid: 26*; CHO KCNQ1 ctr: 0.52; KCNQ2 inh: inactive; KCNQ1-KCNE1 inh: inactive

How did COc1cccc(CNC(=O)CN(C)S(=O)(=O)c2ccc3c(c2)n(C)c(=O)c(=O)n3C)c1 do in these assays?
KCNK9 inh: inactive; hERG protect: -8; KCNQ1 act: inactive; KCNK3 block: inactive; KCNQ1 block: inactive

How did O=Cc1cn(-c2ccccc2)nc1-c1ccccc1 do in these assays?
KCNK9 inh: inactive; hERG protect: -7; KCNQ1 act: inactive; KCNK3 block: inactive; KCNQ1 block: inactive

Results for O=C(Nc1ccc(Oc2ccc3ccccc3c2)cc1)c1ccco1 ?
KCNK9 inh: inactive; hERG protect: -23; KCNQ1 act: inactive; KCNK3 block: inactive; KCNQ1 block: 14*; KCNQ1 inh valid: 150*; CHO KCNQ1 ctr: 0.35*; KCNQ2 inh: inactive; KCNQ1-KCNE1 inh: 186%*

What do the screens show for `CC(C)(C)c1nc(N2CCN(C(=O)c3ccco3)CC2)c2nnn(Cc3ccccc3)c2n1`?
KCNK9 inh: inactive; hERG protect: -9; KCNQ1 act: inactive; KCNK3 block: inactive; KCNQ1 block: 7*; KCNQ1 inh valid: 118*; CHO KCNQ1 ctr: 0.39; KCNQ1 ephys val: inactive; KCNQ2 inh: 105%*; KCNQ1-KCNE1 inh: 132%*

Results for O=C(NC(NNc1ccc([N+](=O)[O-])cc1)(C(F)(F)F)C(F)(F)F)c1ccccc1Cl ?
KCNK9 inh: inactive; hERG protect: -9; KCNQ1 act: inactive; KCNK3 block: inactive; KCNQ1 block: inactive

What do the screens show for `O=C(Nc1ccccc1C(=O)Nc1nnc(C(F)(F)F)s1)c1ccccc1Cl`?
KCNK9 inh: inactive; hERG protect: -13; KCNQ1 act: inactive; KCNK3 block: inactive; KCNQ1 block: 6*; KCNQ1 inh valid: 66*; CHO KCNQ1 ctr: 0.45; KCNQ2 inh: 65%*; KCNQ1-KCNE1 inh: inactive

What do the screens show for `FC(F)(F)c1ccccc1/C=N/n1c(COc2ccccc2)n[nH]c1=S`?
KCNK9 inh: inactive; hERG protect: -6; KCNQ1 act: inactive; KCNK3 block: inactive; KCNQ1 block: inactive

Source: PubChem BioAssay
